These results are taken from ChEMBL document CHEMBL1132257, “Apstatin analogue inhibitors of aminopeptidase P, a bradykinin-degrading enzyme” (J Med Chem, 1999).

The pIC50 is −log10 of the IC50, conventionally taken in molar units.

The nature of test [1]: Inhibition against Aminopeptidase P from Escherichia coli. The method in brief:
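Recombinant E. coli AP-P, preincubated with 0.73 mM MnCl2 (0.02 mM residual in assay). Hydrolysis of 0.5 mM Arg-Pro-Pro in 0.1 M Hepes pH 8.0 tracked by fluorescence of free arginine. IC50 by linear regression of rate vs log inhibitor concentration over 10 concentrations, triplicate each.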

Test [2] in a line: Inhibition against Aminopeptidase P from bovine. It is filed as single protein. An outline of the steps:
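Source was bovine lung membrane-bound enzyme purified to homogeneity. Substrate 0.5 mM Arg-Pro-Pro, 0.1 M Hepes pH 8.0, with fluorimetric detection of released arginine. IC50 by linear regression of rate vs log [inhibitor] (linear part), using 10 concentrations near a preliminary estimate, in triplicate.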

The target of test [3] is T1, Xaa-Pro aminopeptidase 1 (Homo sapiens, UniProt Q9NQW7). Kind of test: Inhibition against Aminopeptidase P from human platelets. The method in brief:
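Enzyme from human platelets: washed in PBS with prostacyclin, freeze-thawed, sonicated; the 43000g 2 h supernatant was used. Substrate 0.5 mM Arg-Pro-Pro, 0.1 M Hepes pH 8.0, fluorimetric arginine read-out. IC50 from triplicate rates at 10 concentrations, by linear regression of rate vs log concentration.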

For test [4], the target named is T1, Xaa-Pro aminopeptidase 1. Kind of test: Inhibition against cytosolic Aminopeptidase P from human heart. The method in brief: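 Human heart homogenate in 0.1 M potassium phosphate pH 6.8: the 40000g supernatant, or enzyme partly purified on TNB-thiol agarose with dithiothreitol elution and exchange into Hepes. Assayed with 0.5 mM Arg-Pro-Pro, 0.1 M Hepes pH 8.0; arginine measured by fluorescence. IC50 by linear regression, 10 concentrations in triplicate.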

In test [5] the target is Xaa-Pro aminopeptidase 2 (Homo sapiens, UniProt O43895). Kind of test: Inhibition against membrane bound human aminopeptidase P. The method in brief:
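Partially purified membrane-bound AP-P from human or cynomolgus lung, released from microsomes by phosphatidylinositol-specific phospholipase C and then centrifuged. Triplicate rates at 10 inhibitor levels; IC50 by linear regression of the linear part of the rate vs log concentration plot.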

The target of test [6] is T2, Xaa-Pro aminopeptidase 2 (Rattus norvegicus, UniProt Q99MA2).
T2 sequence (Q99MA2 whole entry): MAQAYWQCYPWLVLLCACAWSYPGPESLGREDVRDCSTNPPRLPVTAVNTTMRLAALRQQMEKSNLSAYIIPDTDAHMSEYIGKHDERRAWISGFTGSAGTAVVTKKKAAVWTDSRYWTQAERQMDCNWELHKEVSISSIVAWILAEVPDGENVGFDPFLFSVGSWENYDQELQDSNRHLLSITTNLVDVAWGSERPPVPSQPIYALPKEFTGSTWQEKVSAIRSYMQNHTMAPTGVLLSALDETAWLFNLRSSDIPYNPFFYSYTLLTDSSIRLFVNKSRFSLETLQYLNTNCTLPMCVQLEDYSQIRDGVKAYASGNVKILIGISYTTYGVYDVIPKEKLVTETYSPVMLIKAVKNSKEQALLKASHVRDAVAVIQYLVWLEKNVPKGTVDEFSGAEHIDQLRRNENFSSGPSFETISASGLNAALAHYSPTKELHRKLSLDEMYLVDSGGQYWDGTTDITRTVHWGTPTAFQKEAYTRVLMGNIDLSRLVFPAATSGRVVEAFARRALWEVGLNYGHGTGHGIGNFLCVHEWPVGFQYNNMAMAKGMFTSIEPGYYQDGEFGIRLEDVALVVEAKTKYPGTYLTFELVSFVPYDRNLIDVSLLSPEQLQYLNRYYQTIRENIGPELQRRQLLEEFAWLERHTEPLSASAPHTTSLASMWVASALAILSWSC
Kind of test: Activity against membrane bound rat aminopeptidase P. An outline of the steps:
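Membrane-bound AP-P purified to homogeneity from rat lung; 0.5 mM Arg-Pro-Pro substrate in 0.1 M Hepes, pH 8.0; free arginine release read by fluorescence. IC50 from 10 inhibitor concentrations around an approximate value, each in triplicate, by linear regression of the linear portion of rate vs log inhibitor concentration.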

pIC50: −log10 of the molar value.

T1 sequence (Q9NQW7 whole entry): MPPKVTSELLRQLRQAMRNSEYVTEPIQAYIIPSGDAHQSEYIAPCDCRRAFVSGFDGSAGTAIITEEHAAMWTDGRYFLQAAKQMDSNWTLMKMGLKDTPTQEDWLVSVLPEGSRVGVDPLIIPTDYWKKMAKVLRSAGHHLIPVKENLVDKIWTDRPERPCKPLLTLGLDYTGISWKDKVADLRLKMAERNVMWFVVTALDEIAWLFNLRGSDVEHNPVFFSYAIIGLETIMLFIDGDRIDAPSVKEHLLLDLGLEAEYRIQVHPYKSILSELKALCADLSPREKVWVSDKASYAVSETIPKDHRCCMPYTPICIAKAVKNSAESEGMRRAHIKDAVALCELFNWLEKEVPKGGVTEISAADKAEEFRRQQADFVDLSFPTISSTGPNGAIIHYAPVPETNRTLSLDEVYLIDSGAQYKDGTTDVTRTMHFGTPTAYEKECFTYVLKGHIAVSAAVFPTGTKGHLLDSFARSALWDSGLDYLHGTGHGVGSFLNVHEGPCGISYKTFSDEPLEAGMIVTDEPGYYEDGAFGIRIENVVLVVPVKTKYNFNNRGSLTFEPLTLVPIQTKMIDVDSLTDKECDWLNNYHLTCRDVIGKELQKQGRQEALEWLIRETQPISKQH
Sequence of Xaa-Pro aminopeptidase 2 (Homo sapiens, UniProt O43895) (O43895 whole entry): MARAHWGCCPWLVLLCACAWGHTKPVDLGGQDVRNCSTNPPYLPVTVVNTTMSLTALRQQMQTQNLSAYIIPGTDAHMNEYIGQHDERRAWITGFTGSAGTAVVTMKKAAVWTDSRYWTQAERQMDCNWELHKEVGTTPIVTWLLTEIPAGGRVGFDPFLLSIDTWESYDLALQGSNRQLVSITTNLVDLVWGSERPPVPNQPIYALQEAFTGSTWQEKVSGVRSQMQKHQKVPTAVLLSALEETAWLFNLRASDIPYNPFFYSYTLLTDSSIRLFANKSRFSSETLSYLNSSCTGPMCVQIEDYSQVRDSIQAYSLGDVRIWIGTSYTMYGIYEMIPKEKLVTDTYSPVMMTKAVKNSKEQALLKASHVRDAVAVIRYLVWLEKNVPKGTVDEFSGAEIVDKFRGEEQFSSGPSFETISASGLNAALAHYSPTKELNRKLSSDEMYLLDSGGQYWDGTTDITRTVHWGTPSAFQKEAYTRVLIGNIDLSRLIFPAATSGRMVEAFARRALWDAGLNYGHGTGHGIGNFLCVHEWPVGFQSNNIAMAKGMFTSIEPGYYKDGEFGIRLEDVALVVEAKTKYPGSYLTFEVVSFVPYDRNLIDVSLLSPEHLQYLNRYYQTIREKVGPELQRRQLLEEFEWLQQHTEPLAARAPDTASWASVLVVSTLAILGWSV

On to `C[C@H](NC(=O)[C@@H]1CCCN1C(=O)[C@@H]1C[C@@H](O)CN1C(=O)[C@@H](O)[C@H](N)Cc1ccccc1)C(N)=O`, for which the pIC50 in test [1] is 3.80; in test [2] it was under 2.70; against Xaa-Pro aminopeptidase 1 [3], under 2.70; against Xaa-Pro aminopeptidase 1 [4], under 2.70.

For `C[C@H](NC(=O)[C@@H]1CCCN1C(=O)[C@@H]1CCCN1C(=O)[C@@H](O)[C@H](N)Cc1ccccc1)C(N)=O`, the negative-log IC50 (pIC50) is 5.05 in test [1], 5.03 in test [2], 4.74 against Xaa-Pro aminopeptidase 1 [3] and 4.68 against Xaa-Pro aminopeptidase 1 [4].

Take `NC(=O)[C@@H]1CCCN1C(=O)[C@@H]1CCCN1C(=O)[C@@H](O)[C@H](N)Cc1ccccc1`: the pIC50 is 4.80 in test [1], 2.89 in test [2], 3.60 on Xaa-Pro aminopeptidase 1 [3] and 4.35 on Xaa-Pro aminopeptidase 1 [4].

Consider `C[C@H](NC(=O)[C@@H]1CCCN1C(=O)[C@@H]1CSCN1C(=O)[C@@H](O)[C@H](N)Cc1ccccc1)C(N)=O`, for which the pIC50 in test [1] is 4.39; in test [2], 4.47; against Xaa-Pro aminopeptidase 1 [4], 4.09.

Regarding `C[C@H](NC(=O)[C@@H]1CCCN1C(=O)C1CCCC1S)C(N)=O` (stereo in doubt; 12), the pIC50 in test [2] is 5.00; against Xaa-Pro aminopeptidase 1 [4] it was 5.20; on Xaa-Pro aminopeptidase 2 [5], 4.54; against Xaa-Pro aminopeptidase 2 [6] it was 5.47.

Consider `C[C@H](NC(=O)[C@@H]1CCCN1C(=O)C1CCCC1S)C(N)=O` (stereo in doubt; 13), for which the pIC50 is under 2.52 in test [1]; 3.52 in test [2]; 4.28 against Xaa-Pro aminopeptidase 1 [4]; 3.41 at Xaa-Pro aminopeptidase 2 [5]; 3.82 against Xaa-Pro aminopeptidase 2 [6].

As for `C[C@H](NC(=O)[C@@H]1CCCN1C(=O)C1CCCCC1C(=O)NO)C(N)=O` (stereo in doubt; 14), the pIC50 in test [1] was 3.89; in test [2], 4.30; against Xaa-Pro aminopeptidase 1 [4], under 2.52.

In the case of `C[C@H](NC(=O)[C@@H]1CCCN1C(=O)C1CCCCC1C(=O)NO)C(N)=O` (stereo in doubt; 15), the pIC50 in test [1] is under 2.70; in test [2] it was under 3.30; against Xaa-Pro aminopeptidase 1 [4] it was under 2.70.

In the case of `C[C@H](NC(=O)[C@@H]1CCCN1C(=O)C1CCCCC1C(=O)NO)C(N)=O` (stereo in doubt; 16), the pIC50 was 2.70 in test [1], under 2.30 in test [2] and under 2.30 at Xaa-Pro aminopeptidase 1 [4].
